This is a sample that favours compounds with a hit; in the whole collection about 3.1% have one here.
GalR3 antagonist: GalR3 antagonists in HEK293 cells, primary screen, cell-based, fluorescence readout; Galanin receptor type 3 (Homo sapiens), O60755; HEK293 GalR3-CNG cAMP membrane potential fluorescence; galR3 body fused to GalR1 C-terminus; inhibition, % at 3 µM; hit rate 0.44% among 360,000; AID 651719, 2012;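 active = inhibition above the screen-wide average plus 3 SD, cut at about 13% in these data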;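 note: forskolin and galanin both at EC90 stimulate the cells; cAMP rise reported by CNG channel membrane potential dye signal; 0% = forskolin plus galanin with DMSO and 100% = forskolin alone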
Target sequence (O60755 1-299 limits assumed): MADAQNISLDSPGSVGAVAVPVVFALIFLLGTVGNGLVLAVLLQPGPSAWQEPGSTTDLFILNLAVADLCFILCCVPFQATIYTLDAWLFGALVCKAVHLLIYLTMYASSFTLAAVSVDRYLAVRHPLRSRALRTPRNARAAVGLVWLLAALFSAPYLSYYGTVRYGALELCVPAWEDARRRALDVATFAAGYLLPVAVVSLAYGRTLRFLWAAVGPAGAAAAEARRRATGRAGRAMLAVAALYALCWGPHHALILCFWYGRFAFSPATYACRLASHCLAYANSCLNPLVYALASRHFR
GPR7 antagonist: GPR7 receptor antagonists, primary screen, cell-based, fluorescence, single concentration. Neuropeptides B/W receptor type 1 (Homo sapiens), P48145. GPR7-expressing cells, fluorescence antagonist assay. inhibition, % at 4.4 µM. hit rate 1.1% among 290,000; in the data active = inhibition above about 16%, passing the limit was not always enough;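 note: cells stimulated with the agonist NPW; 0% = agonist with vehicle and 100% = vehicle without agonist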
Target sequence (P48145 whole entry, looked up): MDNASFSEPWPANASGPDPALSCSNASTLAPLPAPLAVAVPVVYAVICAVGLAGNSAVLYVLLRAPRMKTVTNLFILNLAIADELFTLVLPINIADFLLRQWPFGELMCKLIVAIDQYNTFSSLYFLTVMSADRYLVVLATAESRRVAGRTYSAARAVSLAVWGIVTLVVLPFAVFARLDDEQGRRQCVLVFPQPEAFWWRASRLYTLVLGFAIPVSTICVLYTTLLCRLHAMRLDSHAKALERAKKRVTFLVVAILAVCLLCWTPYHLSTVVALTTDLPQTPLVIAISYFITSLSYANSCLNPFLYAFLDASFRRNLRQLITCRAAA
OX1R antag-1: OX1R (HCRTR1) antagonists, primary screen, fluorescence, CHO/OX1R cells, Fluo-8 calcium, orexin A; Fluo-8 calcium fluorescence; hit rate 0.43% among 330,000; inhibition, % at 5 µM;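 active = inhibition above its plate's threshold, mean inhibition of all tested compounds on the plate plus 3 SD, cut at about 37% in these data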;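 note: 0% = orexin A challenge wells and 100% = SB-334867-A antagonist wells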
CHO parental Ca: ATP-evoked calcium signal inhibitors, parental CHO, primary screen, counter-screen for OX1R antagonist project, cell-based, fluorescence, Fluo-8 calcium dye; parental CHO-K1, ATP-induced calcium, Fluo-8 fluorescence; inhibition, % at 5.6 µM; hit rate 0.63% among 330,000; AID 463079, 2010;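 active = inhibition above that plate's mean sample inhibition plus 3 SD, cut at about 26% in these data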;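 note: 0% = ATP-challenged DMSO wells and 100% = DMSO wells without ATP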
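Test system: untransfected parental CHO cell line. Compound: one dose, 5.6 µM nominal. Detection: intracellular calcium via Fluo-8 no-wash fluorescent dye. Measure: % inhibition. Benchmarks: ATP-challenged DMSO wells low, unchallenged DMSO wells high.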
OX1R antag-2: antagonists of human orexin 1 receptor (OX1R) | Orexin/Hypocretin receptor type 1 (Homo sapiens), O43613 | OX1R-expressing cells, FRET antagonist read-out | inhibition, % at 6.6 µM | hit rate 1.8% among 330,000; in the data active = inhibition mostly above about 38%, no sharp cut-off; inactive = mostly below about 40%;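 note: 0% = agonist challenge alone and 100% = reference antagonist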
* hit, by the source's call; . = no result shown.

SMILES	GalR3 antagonist	GPR7 antagonist	OX1R antag-1	CHO parental Ca	OX1R antag-2
COc1ccc(Cl)cc1C(=O)CSc1nnnn1C1CCCC1	-6.5	17.4	-12.7	-17.1	-2.4
O=C(Nc1ccccc1)Nc1ccc(-n2ccc(C(F)(F)F)n2)cc1	-1.2	-15.8	37.0	41.2*	23.9
Cn1c(=O)c2cc(NC(=O)Cc3cccc4ccccc34)ccc2n1-c1ccccc1	-1.3	.	.	.	.
CC1CN(S(=O)(=O)c2ccc(C(=O)Nc3ccc(S(=O)(=O)Nc4ncccn4)cc3)cc2)CC(C)O1 (stereo not drawn)	-2.8	-8.0	19.5	1.0	2.5
Cc1ccc(-c2noc(CN(C(=O)Cc3ccccc3)C(C)C)n2)cc1	-6.2	-3.1	-6.3	-10.6	52.2*
O=C(O)c1ccc(N/N=C/C=C/c2ccccc2[N+](=O)[O-])cc1	-4.2	19.1*	8.7	9.1	-2.4
COc1ccc(C(C)(O)c2nc(-c3ccc(F)cc3OC)cs2)cc1 (stereo not drawn)	-7.9	.	.	.	.
Cc1cccc(-c2noc(CN(C(=O)c3ccc4c(c3)OCO4)C(C)C)n2)c1	-4.8	-8.5	10.1	-20.4	69.4*
CC(C)(C)NS(=O)(=O)c1ccc(CCC(=O)Nc2cc(Cl)ccc2Oc2ccccc2)cc1	-0.8	8.4	65.1*	43.5*	81.1*
Nc1nnc(SCC(=O)NNC(=O)c2ccc([N+](=O)[O-])cc2)s1	-4.3	.	0.9	-1.9	36.0*
CCNC(=O)N(C)[C@H]1C[C@H]2c3[nH]c4c(-c5ccccc5)cccc4c3CCN2C(=O)[C@H]1[C@H](C)O	-3.0	.	.	.	.
COc1cccc(OCC(=O)Nc2ccccc2NC(C)=O)c1	-3.2	0.0	-7.6	0.9	9.6
O=C(N/N=C/c1ccc([N+](=O)[O-])o1)c1ccc(O)cc1	.	-20.1	0.8	3.8	74.0*
COc1cc(OC)cc(C(=O)NCCNc2nc3cc(C)cc(C)c3cc2C#N)c1	-5.5	-25.7	2.9	-24.2	53.1*
CC(C)c1cc(-c2cc(C(=O)NCc3ccccc3)on2)nc(NCC2CC2)n1	-5.6	.	62.1*	44.2*	1.0
COc1ccc(N2CC(C(=O)Nc3nnc(SCC(=O)N4CCOCC4)s3)CC2=O)cc1 (stereo not drawn)	3.2	-4.0	-11.7	-11.0	26.4
CC(=C1SC(=S)NC1=O)c1ccc(Cl)c(O)c1	-8.8	.	.	.	.
CCN1C(=C2C(=O)c3ccccc3C2=O)C=Cc2ccccc21	-3.6	-1.1	-12.0	-6.4	61.9*
COC(=O)CCCn1cc(CN2CC(N3CCN(C)CC3)CS2(=O)=O)nn1 (stereo not drawn)	-2.2	.	.	.	.
CN(CC(=O)Nc1cccc(F)c1)C(=O)c1ccc2c(c1)CC(c1ccccc1)OC2=O (stereo not drawn)	-5.4	.	.	.	.
CC(=O)c1ccc(N2CCN(CC(O)COC(c3ccccc3)c3ccccc3C)CC2)cc1 (stereo not drawn)	-10.6	15.2	-13.9	-18.7	9.8
CCOC(=O)CC1(C)c2nc(NC(C)=O)sc2Cc2sc(NC(C)=O)nc21	-5.5	.	.	.	.
C[C@H]1[C@H](c2ccccc2)Oc2cccc(NCCc3ccccc3)c2S(=O)(=O)N1Cc1cccc(Cl)c1	-6.1	.	.	.	.
O=C(CSc1nc2ccc(Cl)cc2[nH]1)c1c[nH]c2ccccc12	-7.7	6.9	-4.2	-9.2	41.3*
CCCCOCC1CN(CCCC)S(=O)(=O)c2c(cccc2Sc2ccc(SC)cc2)O1 (stereo not drawn)	-4.8	.	.	.	.
SMILES	GalR3 antagonist	GPR7 antagonist	OX1R antag-1	CHO parental Ca	OX1R antag-2
COC(=O)C1=C(C)N(Cc2ccccc2C(F)(F)F)C(=NCc2ccc(OC)cc2)NC1c1cccc(F)c1 (stereo not drawn)	-3.5	.	.	.	.
CC(C)C[C@H](NC(=O)c1nc[nH]c1C(=O)NC1CCN(C(=O)OC(C)(C)C)CC1)C(=O)OCc1ccccc1	-7.0	-33.1	-16.7	33.8*	25.9
CCCC(=O)Nc1nc2ccc3nc(C)sc3c2s1	-2.3	-14.3	-11.5	3.7	31.3
Cc1cccc(-c2noc(CN(C(=O)c3ccc(Br)o3)C(C)C)n2)c1	4.5	-10.3	-21.1	-14.8	35.0
COc1ccc(/C=N/NC(=O)c2ccoc2C)cc1COc1c(C)cccc1C	9.2	21.8	51.1*	74.4*	36.9
CC(=O)N1CCN(C(=O)CCc2cc(C(C)(C)C)c(O)c(C(C)(C)C)c2)CC1	2.3	-9.3	-37.9	-14.9	17.6
COc1ccc(CN2C(=O)C(CC(=O)NC3CC3)CC(C(=O)N3CCOCC3)=C2C)cc1 (stereo not drawn)	-4.7	.	.	.	.
COc1ccc(-c2cc3c(=O)n(CC(=O)NCCCN4CCC(Cc5ccccc5)CC4)ncn3n2)cc1	-4.2	23.3	14.9	39.6*	17.9
COc1ccc(-n2ccnc(SCC(=O)NC3CCCC3)c2=O)cc1	-5.3	-1.3	-7.5	-6.0	44.6*
CC(=O)NCCC(=O)Nc1ncc(S(=O)(=O)c2ccc([N+](=O)[O-])cc2)s1	-6.3	.	-16.1	-6.8	66.0*
Cc1ccc(Sc2ccc(S(=O)(=O)Nc3ccc(C(=O)O)cc3)cc2)cc1C	-3.5	.	42.4	47.9*	5.9
C#CCC1c2ccccc2CCN1CC=C (stereo not drawn)	-1.4	.	.	.	.
CCC(=O)N1CCN(c2ccc(Cl)cc2NC(=O)Cc2ccccc2)CC1	0.6	16.7*	-18.7	-27.3	5.4
COCCNC(=O)/C(C#N)=C1\N=C(NC(=O)c2cccs2)c2ccccc21	-2.2	-4.6	-7.3	-6.7	41.6*
O=C(CSc1ccc(-c2cccs2)nn1)NCc1ccccc1Cl	.	-11.4	-13.3	-18.4	69.7*
CCc1nnc(N/N=C/c2c(Cl)cccc2Cl)n1N	-6.4	-2.8	-13.5	-4.2	44.8*
COc1ccccc1N(Cc1ccccc1)S(=O)(=O)c1cccc(C(=O)Nc2cc(C)ccn2)c1	1.4	-21.7	-14.3	4.9	9.7
COc1ccc(S(=O)(=O)N2CCC(C(=O)Nc3ccccc3N3CCCCC3)CC2)cc1OC	-3.6	-32.8	-9.9	-15.2	2.6
COc1cc(OC)c(OC)cc1/C=N/NC(=O)c1cc(-c2cccn2C)n[nH]1	2.5	-12.2	-0.3	-14.0	58.7*
COc1cccc(C(=O)N(Cc2nc(-c3ccc(C)cc3)no2)C(C)C)c1	-8.4	-13.5	11.8	-28.8	27.2
Cc1ccc(-n2c(SCC(=O)N3CC(=O)Nc4ccccc43)nc3ccccc3c2=O)cc1C	-2.7	8.7	15.2	9.4	72.3*
C[C@@H]1CN([C@H](C)CO)C(=O)c2cc(NC(=O)Nc3ccc(F)cc3)ccc2O[C@@H](C)CCCCO[C@@H]1CN(C)C(=O)CCCN(C)C	-7.5	.	.	.	.
O=C(COc1ccc(Nc2ccccc2)cc1)Nc1ccncc1	-5.3	.	18.8	36.8*	18.4
O=C(c1ccc([N+](=O)[O-])o1)N1CCc2ccccc21	-8.0	-15.1	-15.6	-10.9	41.9*
CC1CCCCN1CC(O)COCc1ccc(Cl)cc1 (stereo not drawn)	-9.9	0.1	-15.1	-8.5	11.4
